≈ marks a conversion by molar mass, not a printed value.
Tests used:
[1] = Inhibition of Klebsiella pneumoniae Beta-lactamase SHV-1
Method in brief: (§1)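 Purified β-lactamase (final 0.25 μg/ml) was preincubated with inhibitor for 10 min at 37°C in […] phosphate, pH 7, with 10% DMSO final. Prewarmed nitrocefin was then added (final […] as printed). A490 was read every 30 s for 10 min at 37°C to give initial rates. IC50 was fitted by sigmoidal nonlinear regression, from at least two independent experiments, with 95% CI.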

Enterococcus sp. = assay: Antibacterial activity against Enterococcus sp. by broth microdilution method; assay type: functional
Method in brief: (§2)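 Broth microdilution MICs per CLSI against clinical and ATCC isolates; stocks in distilled water, diluted with water or Mueller-Hinton broth, drug weights corrected for salt forms. Twofold series from 256 to 0.125 μg/ml or 25.6 to 0.0125 μg/ml. Inoculum 5 × 10^5 CFU/ml (final) by direct colony suspension. β-Lactamase inhibitors, when combined with a β-lactam, held constant at 4 μg/ml.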

[2] = Inhibition of Beta-lactamase TEM-1; method in brief: as §1
Klebsiella sp. = assay: Antibacterial activity against Klebsiella sp. by broth microdilution method; assay type: functional; method in brief: as §2
Moraxella catarrhalis = assay: Antibacterial activity against Moraxella catarrhalis by broth microdilution method; assay type: functional; method in brief: as §2
Enterobacter cloacae = assay: Antibacterial activity against Enterobacter cloacae by broth microdilution method; assay type: functional; method in brief: as §2
Citrobacter freundii = assay: Antibacterial activity against Citrobacter freundii by broth microdilution method; assay type: functional; method in brief: as §2
Staphylococcus aureus [3] = assay: Antibacterial activity against methicillin-susceptible Staphylococcus aureus by broth microdilution method; assay type: functional; method in brief: as §2
Escherichia coli = assay: Antibacterial activity against Escherichia coli by broth microdilution method; assay type: functional; method in brief: as §2
Staphylococcus aureus [4] = assay: Antibacterial activity against methicillin-resistant Staphylococcus aureus by broth microdilution method; assay type: functional
Method in brief: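 CLSI broth microdilution MIC against clinical isolates. In β-lactam combinations the inhibitor was held constant at 4 μg/ml. Inoculum was prepared by direct colony suspension, final 5 × 10^5 CFU/ml.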

[5] = Inhibition of Enterobacter cloacae Beta-lactamase AmpC; method in brief: as §1
Pseudomonas aeruginosa = assay: Antibacterial activity against Pseudomonas aeruginosa by broth microdilution method; assay type: functional; method in brief: as §2

Compound	IC50 [1] [nM]	MIC (Enterococcus sp.) [µg/mL]	IC50 [2] [nM]	MIC (Klebsiella sp.) [µg/mL]	MIC50 (Klebsiella sp.) [µg/mL]	MIC90 (Klebsiella sp.) [µg/mL]	MIC50 (Moraxella catarrhalis) [µg/mL]	MIC90 (Moraxella catarrhalis) [µg/mL]	MIC (Enterobacter cloacae) [µg/mL]	MIC50 (Enterobacter cloacae) [µg/mL]	MIC90 (Enterobacter cloacae) [µg/mL]	MIC (Citrobacter freundii) [µg/mL]	MIC (Staphylococcus aureus [3]) [µg/mL]	MIC (Escherichia coli) [µg/mL]	MIC50 (Escherichia coli) [µg/mL]	MIC90 (Escherichia coli) [µg/mL]	MIC50 (Staphylococcus aureus [4]) [µg/mL]	MIC90 (Staphylococcus aureus [4]) [µg/mL]	IC50 [5] [nM]	MIC (Pseudomonas aeruginosa) [µg/mL]
C/C=C1/C(=O)N2C(C(=O)O)=C3[C@@H](OC)CCC[C@@H]3[C@H]12	151	> 25.6	55	6.4 (≈ 24.3 µM)	> 25.6	> 25.6	0.8 (≈ 3.04 µM)	0.8 (≈ 3.04 µM)	> 25.6	> 25.6	> 25.6	> 25.6	0.8 (≈ 3.04 µM)	> 25.6	> 25.6	> 25.6	> 256	> 256	62	> 25.6
CC1(C)[C@H](C(=O)O)N2C(=O)C[C@H]2S1(=O)=O [SULBACTAM]	3960	–	1060	–	–	–	–	–	–	–	–	–	–	–	–	–	–	–	11900	–
O=C(O)[C@H]1/C(=C/CO)O[C@@H]2CC(=O)N21 [CLAVULANIC ACID]	28	–	30	–	–	–	–	–	–	–	–	–	–	–	–	–	–	–	136000	–
C[C@]1(Cn2ccnn2)[C@H](C(=O)O)N2C(=O)C[C@H]2S1(=O)=O [TAZOBACTAM]	–	–	14	–	–	–	–	–	–	–	–	–	–	–	–	–	–	–	1760	–
